High-throughput results as filed in PubChem BioAssay.
This is one part of a sample in which hits are shown more often than they occur.
Dyrk1A ADPGlo = Dyrk1A (rat) kinase inhibition; inhibition, % at 12.5 µM; Q63470; ADP-Glo luminescence, NFATc1 peptide; hit rate 0.43% among 310,000; AID 504441; in the data active means inhibition above about 50%;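 further: plate controls were vehicle with enzyme for no effect and no enzyme for full effect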
CDK5 p35 inh = blocks human CDK5/p35 kinase activity. Recombinant CDK5/p35, ADP-Glo luminescence, 60 min. inhibition, % at 10 µM. hit rate 0.01% among 330,000;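 active means highest replicate inhibition of at least 50% and at least 75% of replicates reaching 50%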;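 further: plate controls were DMSO neutral control for no effect and GW8510 at 10 µM for full effect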
GSK3beta inhib = inhibitors of human GSK3beta kinase; P49841; GST-GSK3beta kinase, ADP-Glo luminescence, 60 min; hits give low values; activity score (negative = inhibition), % at 10 µM; hit rate 0.038% among 300,000;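 active means more than half of replicate wells score below -50%, meaning over 50% inhibition versus plate controls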;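 further: 0% = median DMSO wells and -100% = median GW8510 positive control wells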
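Assay system: GST-fused GSK3beta enzyme, cell-free / Medium: Tris pH 7.5 buffer with MgCl2, DTT, BSA, heparin / Also added: peptide substrate plus 25 µM ATP (final) / Compound: 10 µM single point / Timing: kinase reaction with compound 60 min at room temperature / Detection: ADP-Glo luminescence / Benchmarks: DMSO neutral wells and GW8510 at 20 µM as positive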
STK33 inh = human STK33 kinase inhibition | Q9BYT3 | purified STK33, MBP phosphorylation, ADP-Glo luminescence | inhibition, % at 10 µM | hit rate 0.073% among 320,000 | AID 2661;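 active means inhibition at or above 25%, using the most active replicate where run in duplicate; inactive means inhibition below 25%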
GSK3A inh = blocks human GSK-3 alpha kinase; ADP-Glo luminescence, 60 min; AID 2650; inhibition, % at 10 µM; hit rate 0.1% among 320,000; P49840;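 active means more than half of replicates show inhibition above 20%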;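 further: GST-tagged GSK-3 alpha with peptide substrate and 25 µM ATP; 0% = DMSO neutral wells and 100% = GW8510 positive control wells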
Target sequence (P49840 whole entry, looked up): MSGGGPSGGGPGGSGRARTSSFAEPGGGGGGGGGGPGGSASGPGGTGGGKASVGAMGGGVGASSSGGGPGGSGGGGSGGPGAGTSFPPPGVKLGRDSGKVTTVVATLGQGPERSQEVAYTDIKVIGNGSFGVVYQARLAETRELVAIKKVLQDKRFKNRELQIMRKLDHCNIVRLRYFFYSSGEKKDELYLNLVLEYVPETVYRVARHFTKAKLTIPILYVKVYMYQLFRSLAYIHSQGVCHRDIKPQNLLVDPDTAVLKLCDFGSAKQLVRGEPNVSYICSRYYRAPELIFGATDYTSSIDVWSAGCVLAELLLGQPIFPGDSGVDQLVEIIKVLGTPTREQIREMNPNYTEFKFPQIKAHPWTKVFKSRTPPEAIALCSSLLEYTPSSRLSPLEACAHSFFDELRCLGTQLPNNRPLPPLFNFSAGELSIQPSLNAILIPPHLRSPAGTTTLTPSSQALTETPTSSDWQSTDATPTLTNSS
Dyrk1A artifact = interferes with ADP-Glo luciferase readout without Dyrk1A | shares compounds with Dyrk1A ADPGlo | ADP-Glo luciferase artifact assay, no Dyrk1A, luminescence | AC50, µM (highest dose often 12 µM), for the others: top-dose activity change, negative = inhibition | 1,300 tested, under 10 active | AID 588348;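 active means fitted half-maximal dose AC50 no more than ten times the top valid tested dose, with luminescence dropping as dose rises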
Numbers without * were called inactive; . = no result given.

SMILES	Dyrk1A ADPGlo	CDK5 p35 inh	GSK3beta inhib	STK33 inh	GSK3A inh	Dyrk1A artifact
C[N+](C)(CCOc1ccccc1)Cc1ccccc1 (tested in a mixture with another compound)	92*	-2	-3	1	10	7%
CCOCCOc1nc2c(c(=O)n(C)c(=O)n2C)n1Cc1ccc(C)cc1	60*	0	-2	0	0	9%
CN1CCN(c2cc3c(c4c2[nH]c2ccccc24)C(=O)CC(C)(C)C3)CC1	56*	1	-9	4	8	10%
CCCCn1c(N2CCC(Cc3ccccc3)CC2)nc2c1c(=O)[nH]c(=O)n2C	56*	0	-1	2	-1	7%
CC(C)(C)c1cc(OC(=O)c2ccccc2F)ccc1O	-5	-1	-2	0	-3	.
C/C(=C/c1oc2ccc(O)cc2c1[N+](=O)[O-])N(C)C	52*	1	-3	0	-1	7%
C#CCOCCOCCOCCNc1nc(N2CCOCC2)nc(N2CCN(C(=O)[C@H](C)n3cc(CCC(=O)O)nn3)CC2)n1	6	0	.	.	.	.
CN(C)S(=O)(=O)c1cccc2c1C(=O)c1ccccc1C2=O	3	1	2	0	1	.
Nc1cc2ccncc2c2ccccc12	73*	5	-2	19	1	9%
c1cnc2ccc(-c3ccc4ncccc4c3)cc2c1	87*	3	1	12	-1	9%
Cc1cc(=O)oc2cc(OCC(=O)N3CC[C@@]4(O)CCCC[C@H]4C3)c(Cl)cc12	3	2	-1	2	0	.
Oc1ccccc1N=Cc1c(O)ccc2ccccc12	-1	0	0	.	.	.
O=C(O)c1ccc(N=NNc2cccc([N+](=O)[O-])c2)cc1	16	2	-1	1	5	.
Oc1ccc2c(c1)oc1cc(O)ccc12	90*	13	3	12	53*	11%
CCN(CC)C(=O)CNC(=S)N(CCCN1CCOCC1)Cc1cccs1	-5	-1	2	.	.	.
Cc1cc(/C=N/Nc2ccc([N+](=O)[O-])cn2)c(C)n1-c1ccccc1	6	0	4	-1	-2	.
CC/C(=N\NC(=O)CSc1ncccn1)c1ccc2c(c1)OCCO2	-2	-2	-21	-2	1	.
Cc1cccc(NNC(=S)Nc2c(C)cccc2C)c1	-7	1	-2	0	0	.
COc1ccc2cc(CNCCOCCOCCNCc3ccc4cc(OC)ccc4c3)ccc2c1	.	-1	.	.	.	.
CC(C)Oc1ccc(C(CC(=O)NCc2ccco2)c2ccccc2)cc1 (stereo not drawn)	55*	-1	-2	-1	-2	7%
Cc1ccc2[nH]c3c(Cl)ncnc3c2c1	17	1	3	3	-2	.
CC(=O)Oc1ccc(-c2cc3ccc(OC(C)=O)cc3oc2=O)cc1	1	-1	1	-1	-4	.
CCCCOc1cccc(C(=O)NC(=S)Nc2ccc(Cl)c(C(=O)O)c2)c1	66*	1	-2	-1	-4	11%
COc1ccc(/C=c2\s/c(=C\C(=O)C(C)(C)C)[nH]c2=O)cc1O	64*	2	-46	8	63*	9%
O=C(CCC1CCN(C(=O)c2ccccc2Cl)CC1)NCc1ccc(F)cc1	.	-2	3	-1	0	.
SMILES	Dyrk1A ADPGlo	CDK5 p35 inh	GSK3beta inhib	STK33 inh	GSK3A inh	Dyrk1A artifact
Cc1ccc(CCNC(=O)C2CCN(S(=O)(=O)c3cccc4nonc34)CC2)cc1	57*	0	14	-2	-1	11%
O=C1NC(=S)SC1=Cc1ccc(F)cc1	84*	2	.	.	.	11%
N#C/C(=C\c1ccc(O)c(O)c1)C(=O)N1CCCC1	7	-1	-2	-1	2	.
O=C(/C=C/c1ccc(O)cc1)c1ccc(O)cc1O	21	1	2	6	-1	.
Cc1nnc(SCCn2c(N3CCC(Cc4ccccc4)CC3)nc3c2c(=O)[nH]c(=O)n3C)s1	.	.	1	-2	0	.
O=c1cc(-c2ccccc2)oc2cc(O)c(O)c(O)c12	57*	12	.	.	.	10%
Oc1c(Br)cc(/C=N/n2c(-c3ccccc3)n[nH]c2=S)cc1Br	1	2	-2	-12	5	.
CCCC[n+]1ccc(-c2nc3ccc([N+](=O)[O-])cc3[nH]2)cc1	83*	-1	0	1	23	12%
COc1cccc(C(=O)Nc2ccc(F)cc2F)c1	6	0	0	2	-3	.
O=C(NC(=S)Nc1ccc(Cl)c(C(=O)O)c1)c1cccc(COc2ccccc2)c1	-5	0	0	-6	-5	.
O=C(c1cccc2c1-c1ccccc1/C2=N/O)N1CCCCC1	60*	-2	-3	7	4	10%
CS(=O)(=O)Nc1ccc(-c2cc(/C=C3\SC(N)=NC3=O)c[nH]c2=O)cc1	86*	8	-2	39*	37	8%
CC(C)CCNc1nc(N)c([N+](=O)[O-])c(NC2CCCCC2)n1	-3	-1	0	-1	0	.
O=C(Nc1cccc2nsnc12)c1ccc2c(c1)OCO2	54*	0	3	2	0	2%
O=C(NC(=S)N(CC1CCC1)CC1CCCO1)c1cccc([N+](=O)[O-])c1 (stereo not drawn)	2	-1	3	0	1	.
NNc1nc2c(Cl)ccc(Cl)c2s1	57*	2	0	-1	-3	8%
CCOc1ccc2nc(SCC(=O)NCC3CCCO3)c(C#N)cc2c1 (stereo not drawn)	-7	0	-1	0	1	.
O=C(Nc1cccc(-c2nn[nH]n2)c1)c1ccc(Br)s1	92*	1	-9	21	14	10%
Cc1ccc(C(=O)c2coc3ccc(OCC(=O)O)cc23)cc1	70*	0	-72*	3	89*	10%
CCC(C)(C)NC(=O)c1ccc2c(c1)N(CC(=O)NC1CCCC1)C(=O)C(C)(C)O2	-8	0	-1	1	0	.
O=C1CCC(=O)c2ccc3c4c(ccc1c24)CC3	24	-1	.	.	.	.
O=c1oc2c(-c3cccc(F)c3)cc(O)cc2s1	65*	-1	-2	2	2	10%
COc1ccc(-c2cc(=O)c3c(O)cc(O)cc3o2)cc1	-1	-2	.	0	0	.
O=S(=O)(/N=S1\CC=CCN1S(=O)(=O)c1ccccc1)c1ccccc1 (stereo not drawn)	-1	2	.	.	.	.
COc1ccc(-c2csc3ncnc(Sc4nnnn4C)c23)cc1	50*	1	.	1	0	10%
CN1CCN(C2=C(Cl)C(=O)c3ccccc3C2=O)CC1	56*	2	.	.	.	7%
COc1ccc(/C=C/C(=O)O)cc1	62*	-3	.	.	.	6%
NC(=O)CC(NC(=O)c1cccc(Br)c1)c1ccc(N2CCN(c3ccccn3)CC2)c([N+](=O)[O-])c1 (stereo not drawn)	54*	0	-2	0	-2	10%
